Usually EC50 stands for the concentration giving half of the maximal effect. Low values mean higher potency in that assay, high ones lower potency in that assay.

Each structure is given as a SMILES string.

From ChEMBL document CHEMBL1147489, “Pi-delocalized beta-carbolinium cations as potential antimalarials” (Bioorg Med Chem Lett, 2004) come the findings set out here.

For one assay, the system named is Plasmodium falciparum. Briefly: In vitro antimalarial activity against Plasmodium falciparum FCR3. It is filed as functional, organism-based. The method, boiled down: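 Drug-sensitive P. falciparum FCR-3 strain tested in vitro; antimalarial potency given as EC50 (M).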
Assay [1] concerns FM3A. Briefly: In vitro cytotoxic activity tested in mouse mammary tumor FM3A cells. The class given is functional, cell-based. The method, boiled down: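 Growth-inhibition assay in mouse mammary tumour FM3A cells, used as a model of the host. The value reported is the EC50 for cell growth.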
Assay [2] relates to FM3A. The assay can be described thus: Relative activity against FM3A cells and Plasmodium falciparum FCR3. The class given is functional. In a few lines: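 Selective toxicity calculated as EC50 in FM3A cells divided by EC50 against P. falciparum FCR-3.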
For assay [3], the system named is FM3A. Briefly: In vitro growth inhibitory activity tested in mouse mammary tumor FM3A cells at 3.0E-5 M concentration.

On to `COc1ccc2c3ccnc(C)c3n(C)c2c1`, for which the EC50 turned out to be 31 µM in the assay with Plasmodium falciparum and 32 µM in the assay with FM3A [1]. Also, in the assay with FM3A [2], the Selective toxicity is recorded as 1.

`CC1=NCCc2c1[nH]c1ccccc21`: the EC50 amounted to 18 µM in the assay with Plasmodium falciparum and 45 µM in the assay on FM3A [1]. The compound also gave a Selective toxicity in the assay on FM3A [2] of 2.1.

For `COc1ccc2c(c1)[nH]c1c(C)[n+](C)ccc12.Cc1ccc(S(=O)(=O)[O-])cc1`, the EC50 amounted to 1.1 µM with Plasmodium falciparum and 19 µM in the assay on FM3A [1]. The same compound had a Selective toxicity with FM3A [2] of 17.

On to `CCc1c2[nH]c3ccccc3c2c(OC)c[n+]1C.[I-]`, for which, in the assay on Plasmodium falciparum, it took 0.95 µM to reach a half-maximal effect (EC50). Further, the Percent growth in the assay with FM3A [3] turned out to be 63%. In the assay on FM3A [2], this compound showed a Selective toxicity above 32.

For the compound `COc1ccc2c3cc[n+](C)c(C)c3n(C)c2c1.Cc1ccc(S(=O)(=O)[O-])cc1`, the concentration giving a half-maximal response (EC50) in the assay with Plasmodium falciparum came out at 0.46 µM; in the assay on FM3A [1] it was 22 µM. The compound also came in with a Selective toxicity with FM3A [2] of 48.

Take `COc1ccc2c(c1)[nH]c1c(C)nccc12` [HARMINE]: the concentration giving a half-maximal response (EC50) came to 22 µM in the assay on Plasmodium falciparum and 18 µM in the assay on FM3A [1]. In the assay on FM3A [2], the Selective toxicity came to 0.82.

In turn, `C=C[C@H]1CN2CC[C@H]1C[C@H]2[C@H](O)c1ccnc2ccc(OC)cc12` [QUININE] gave a Selective toxicity with FM3A [2] of 910.

Compound `CC1=[N+](C)CCc2c1[nH]c1ccccc21.Cc1ccc(S(=O)(=O)[O-])cc1` yielded an EC50 in the assay with Plasmodium falciparum of 16 µM. This compound gave a Selective toxicity in the assay with FM3A [2] above 24.

Consider `Cc1c2nc3ccccc3c-2ccn1C`, for which the EC50 with Plasmodium falciparum was determined as 4.8 µM; in the assay on FM3A [1], 29 µM. Moreover, the Selective toxicity in the assay with FM3A [2] was 6.

For the compound `C=Cc1ncc(OC)c2c1[nH]c1ccccc12`, the EC50 with Plasmodium falciparum is 5 µM; in the assay on FM3A [1], 3.8 µM. The compound further yielded a Selective toxicity in the assay with FM3A [2] of 0.76.

For the compound `Cc1c2[nH]c3ccccc3c2cc[n+]1C.Cc1ccc(S(=O)(=O)[O-])cc1`, the EC50 with Plasmodium falciparum came out at 2 µM; with FM3A [1], 35 µM. This compound also had a Selective toxicity in the assay with FM3A [2] of 18.

In the assay with Plasmodium falciparum, `COc1ccc2c3cc[n+](CCO)c(C)c3n(C)c2c1.[Br-]` showed an EC50 of 1.1 µM. Also, the Selective toxicity in the assay with FM3A [2] is above 65.

Regarding `COc1c[n+](C)c(C)c2[nH]c3ccccc3c12.[I-]`, the EC50 in the assay with Plasmodium falciparum is 0.37 µM; in the assay on FM3A [1], 30 µM. The same compound came in with a Selective toxicity in the assay on FM3A [2] of 81.

With `COc1cnc(C)c2[nH]c3ccccc3c12`, the concentration for a half-maximal effect (EC50) with Plasmodium falciparum was found to be 22 µM; with FM3A [1], 18 µM. The same compound had a Selective toxicity in the assay with FM3A [2] of 0.82.

`C[n+]1ccc2c([nH]c3ccccc32)c1-c1ccccc1.Cc1ccc(S(=O)(=O)[O-])cc1` gave an EC50 with Plasmodium falciparum of 13 µM. The Selective toxicity with FM3A [2] is above 1.8.

As for `CCOC(=O)c1c2[nH]c3ccccc3c2c(OC)c[n+]1C.Cc1ccc(S(=O)(=O)[O-])cc1`, the EC50 came out at 19 µM in the assay with Plasmodium falciparum and 22 µM with FM3A [1]. Further, the Selective toxicity in the assay with FM3A [2] is 1.2.

For `C=Cc1c2[nH]c3ccccc3c2c(OC)c[n+]1CC.Cc1ccc(S(=O)(=O)[O-])cc1`, the EC50 amounted to 0.13 µM in the assay on Plasmodium falciparum and 10 µM in the assay with FM3A [1]. Besides, the Selective toxicity in the assay on FM3A [2] is 77.

In the case of `C=Cc1c2[nH]c3ccccc3c2c(OC)c[n+]1C.Cc1ccc(S(=O)(=O)[O-])cc1`, the figures for the concentration for a half-maximal effect (EC50) in the assay on Plasmodium falciparum and in the assay on FM3A [1] were 1.1 µM and 8.4 µM, respectively. The compound also returned a Selective toxicity in the assay with FM3A [2] of 7.6.
